Data set [1] in a line: Inhibition of dog kidney Na+K+-ATPase assessed as hydrolysis of [32P]ATP. Further details: species or system Canis lupus familiaris. In short, it runs like this: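 Dog kidney Na+,K+-ATPase, isolated and purified by the Jørgensen method. Enzyme activity was read as % hydrolysis of 32P-ATP with versus without test compound. IC50 was obtained by nonlinear least-squares curve fitting, as the mean of two or three experiments.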

The species entered for data set [2] is Cavia porcellus. Briefly: Positive inotropic activity in electrically driven guinea pig atria assessed as maximal concentration required to increase in […]. It is filed as functional.
In data set [3] the test system is Cavia porcellus. Briefly: Positive inotropic activity in guinea pig atria assessed as increase in […] at 0.16 ml/min, iv. The class given is functional.
In data set [4] the test system is Cavia porcellus. Briefly: Positive inotropic activity in iv dosed guinea pig atria assessed as concentration required to increase in […]. It is filed as functional.
Data set [5] has as its system Cavia porcellus. Briefly: Toxicity in guinea pig assessed as death at 0.16 ml/min, iv up to 90 mins. The class given is organism-based. The following applies: in vivo, 1.5 h. In short, it runs like this:
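Anesthetized guinea pigs with a jugular vein cannula and an intubated trachea for spontaneous respiration. After stabilization, drug was infused iv at 0.16 mL/min until death or for up to 90 min. Vehicle was DMSO diluted in physiological solution to 1% DMSO final. Read-out was +dP/dt_max. ED80 (dose raising +dP/dt_max by 80%) came from the dose–response, and the doses giving maximum inotropy and death were recorded, giving the lethal dose/ED80 ratio.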

For the compound `C[C@]12CC/C(=N\OCCN)C[C@@H]1[C@H](O[N+](=O)[O-])C[C@@H]1[C@@H]2CC[C@]2(C)C(=O)CC[C@@H]12`, the IC50 in data set [1] came to 2900 nM. Turning to `CNCCCO/N=C1\CC[C@@]2(C)[C@H](C1)[C@@H](COC)C[C@@H]1[C@@H]2CC[C@]2(C)C(=O)CC[C@@H]12`, the IC50 in data set [1] stood at 2000 nM. On to `C=CCO/N=C1\C[C@@H]2[C@H](CC[C@]3(C)C(=O)CC[C@@H]23)[C@@]2(C)CC/C(=N\OCCN)C[C@H]12`, for which the IC50 in data set [1] was 43000 nM. In the case of `COC(=O)/C=C1\C[C@@H]2[C@H](CC[C@]3(C)C(=O)CC[C@@H]23)[C@@]2(C)CC/C(=N\OCCN)C[C@H]12`, the IC50 in data set [1] amounted to 64000 nM.

With `COC[C@@H]1C[C@@H]2[C@H](CC[C@]3(C)C(=O)CC[C@@H]23)[C@@]2(C)CC/C(=N\OCCN)C[C@H]12`, the IC50 in data set [1] stood at 3000 nM. In the case of `COC[C@H]1C[C@@H]2[C@H](CC[C@]3(C)C(=O)CC[C@@H]23)[C@@]2(C)CC/C(=N\OCCN)C[C@H]12`, in data set [1], the IC50 came to 500 nM. With `C[C@]12CC/C(=N\OCCN)C[C@@H]1[C@@]1(CO1)C[C@@H]1[C@@H]2CC[C@]2(C)C(=O)CC[C@@H]12`, the IC50 in data set [1] worked out at 910 nM.

Turning to `CO/N=C1\C[C@@H]2[C@H](CC[C@]3(C)C(=O)CC[C@@H]23)[C@@]2(C)CC/C(=N\O[C@@H]3CCNC3)C[C@H]12`, in data set [1], the IC50 was found to be 18 nM.

On to `C[C@]12CC/C(=N\OCCN)C[C@@H]1[C@]1(CO1)C[C@@H]1[C@@H]2CC[C@]2(C)C(=O)CC[C@@H]12`, for which the IC50 in data set [1] stood at 870 nM. Still for that read-out and setting: to `C[C@]12CC/C(=N\O[C@@H]3CCNC3)C[C@@H]1[C@@H](CO)C[C@@H]1[C@@H]2CC[C@]2(C)C(=O)CC[C@@H]12` belongs 26 nM; to `CNCCCO/N=C1\CC[C@@]2(C)[C@H](C1)C1(CC1)C[C@@H]1[C@@H]2CC[C@]2(C)C(=O)CC[C@@H]12`, 1300 nM.

Take `CNCCCO/N=C1\CC[C@@]2(C)[C@H](C1)C(=O)C[C@@H]1[C@@H]2CC[C@]2(C)C(=O)CC[C@@H]12`: the IC50 in data set [1] was found to be 250 nM. On the same count and under the same terms, to `C=C1C[C@@H]2[C@H](CC[C@]3(C)C(=O)CC[C@@H]23)[C@@]2(C)CC/C(=N\OCCCNC)C[C@H]12` belongs 570 nM; to `C[C@]12CC/C(=N\OCCN)C[C@@H]1[C@@H](C#N)C[C@@H]1[C@@H]2CC[C@]2(C)C(=O)CC[C@@H]12`, 1100 nM. `COC(=O)[C@H]1C[C@@H]2[C@H](CC[C@]3(C)C(=O)CC[C@@H]23)[C@@]2(C)CC/C(=N\OCCN)C[C@H]12`: in data set [1], the IC50 is 410 nM. `C[C@]12CC/C(=N\OCCN)C[C@@H]1[C@@H](C(N)=O)C[C@@H]1[C@@H]2CC[C@]2(C)C(=O)CC[C@@H]12`: in data set [1], the IC50 turned out to be 630 nM. Take `C#C[C@H]1C[C@@H]2[C@H](CC[C@]3(C)C(=O)CC[C@@H]23)[C@@]2(C)CC/C(=N\OCCCNC)C[C@H]12`: the IC50 in data set [1] was determined as 1200 nM. With `CNCCCO/N=C1\CC[C@@]2(C)[C@H](C1)[C@@H](C(N)=O)C[C@@H]1[C@@H]2CC[C@]2(C)C(=O)CC[C@@H]12`, in data set [1], the IC50 worked out at 1900 nM. Regarding `CNCCCO/N=C1\CC[C@@]2(C)[C@H](C1)[C@@H](C(=O)OC)C[C@@H]1[C@@H]2CC[C@]2(C)C(=O)CC[C@@H]12`, in data set [1], the IC50 was found to be 4000 nM. On to `CO[C@@H]1C[C@@H]2[C@H](CC[C@]3(C)C(=O)CC[C@@H]23)[C@@]2(C)CC/C(=N\OCCN)C[C@H]12`, for which the IC50 in data set [1] came to 1500 nM.

Regarding `C[C@]12CC/C(=N\OCCN)C[C@@H]1[C@@H](O)C[C@@H]1[C@@H]2CC[C@]2(C)C(=O)CC[C@@H]12`, the IC50 in data set [1] was found to be 520 nM. On to `C[C@]12CC/C(=N\OCCN)C[C@@H]1[C@H](O)C[C@@H]1[C@@H]2CC[C@]2(C)C(=O)CC[C@@H]12`, for which, in data set [1], the IC50 is 2100 nM.

As for `C=C1C[C@@H]2[C@H](CC[C@]3(C)C(=O)CC[C@@H]23)[C@@]2(C)CC/C(=N\OCCN)C[C@H]12`, the IC50 in data set [1] is 42 nM.

In the case of `C[C@]12CC/C(=N\OCCN)C[C@@H]1[C@@H](C(=O)O)C[C@@H]1[C@@H]2CC[C@]2(C)C(=O)CC[C@@H]12`, in data set [1], the IC50 turned out to be 16000 nM.

As to `C[C@]12CC/C(=N\OCCN)C[C@@H]1C(=C(F)F)C[C@@H]1[C@@H]2CC[C@]2(C)C(=O)CC[C@@H]12`, the IC50 in data set [1] was determined as 190 nM. Same read-out and setting: next, `C/C=C1\C[C@@H]2[C@H](CC[C@]3(C)C(=O)CC[C@@H]23)[C@@]2(C)CC/C(=N\OCCN)C[C@H]12`: 1100 nM; `C[C@]12CC/C(=N\OCCN)C[C@@H]1C1(CC1)C[C@@H]1[C@@H]2CC[C@]2(C)C(=O)CC[C@@H]12`: 850 nM. For the compound `C[C@H]1C[C@@H]2[C@H](CC[C@]3(C)C(=O)CC[C@@H]23)[C@@]2(C)CC/C(=N\OCCN)C[C@H]12.Cl`, the half-maximal inhibitory concentration (IC50) in data set [1] was 300 nM. Moreover, the figures for the Activity in the data set filed under Cavia porcellus [2] and in the data set with Cavia porcellus [5] were 5.8 µM/g and “Non-toxic”, respectively. For the same compound, the Emax with Cavia porcellus [3] came out at 203%. The ED80 in the data set on Cavia porcellus [4] amounted to 3.1 µM/g. As for `C=C[C@H]1C[C@@H]2[C@H](CC[C@]3(C)C(=O)CC[C@@H]23)[C@@]2(C)CC/C(=N\OCCN)C[C@H]12`, the IC50 in data set [1] was 530 nM.

On to `C#C[C@H]1C[C@@H]2[C@H](CC[C@]3(C)C(=O)CC[C@@H]23)[C@@]2(C)CC/C(=N\OCCN)C[C@H]12.Cl`, for which, in data set [1], the IC50 worked out at 200 nM. Besides, the Activity in the data set filed under Cavia porcellus [2] was 9.9 µM/g; in the data set with Cavia porcellus [5] it was “Non-toxic”. The Emax with Cavia porcellus [3] came out at 163%. Also, the ED80 with Cavia porcellus [4] was 4.6 µM/g.

Regarding `C[C@@H]1C[C@@H]2[C@H](CC[C@]3(C)C(=O)CC[C@@H]23)[C@@]2(C)CC/C(=N\OCCN)C[C@H]12`, the IC50 in data set [1] worked out at 6000 nM. As for `CO/N=C1\C[C@@H]2[C@H](CC[C@]3(C)C(=O)CC[C@@H]23)[C@@]2(C)CC/C(=N\OCCN)C[C@H]12.Cl`, the half-maximal inhibitory concentration (IC50) in data set [1] is 17 nM. Also, the Activity in the data set listed under Cavia porcellus [2] was 5.8 µM/g; in the data set on Cavia porcellus [5], “Non-toxic”. The Emax with Cavia porcellus [3] amounted to 183%. The ED80 in the data set with Cavia porcellus [4] amounted to 2.4 µM/g.

Turning to `CCO/N=C1\C[C@@H]2[C@H](CC[C@]3(C)C(=O)CC[C@@H]23)[C@@]2(C)CC/C(=N\OCCN)C[C@H]12`, the IC50 in data set [1] came to 1700 nM. Take `C[C@]12CC/C(=N\O[C@@H]3CCNC3)C[C@@H]1[C@@H](O[N+](=O)[O-])C[C@@H]1[C@@H]2CC[C@]2(C)C(=O)CC[C@@H]12`: the IC50 in data set [1] came to 380 nM.

Turning to `C[C@]12CC/C(=N\OCCN)C[C@@H]1/C(=C/C#N)C[C@@H]1[C@@H]2CC[C@]2(C)C(=O)CC[C@@H]12`, the IC50 in data set [1] worked out at 1700 nM. As for `C[C@H]1C[C@@H]2[C@H](CC[C@]3(C)C(=O)CC[C@@H]23)[C@@]2(C)CC/C(=N\O[C@@H]3CCNC3)C[C@H]12`, in data set [1], the IC50 is 340 nM. As to `C[C@]12CC/C(=N\OCCN)C[C@@H]1[C@@H](CO)C[C@@H]1[C@@H]2CC[C@]2(C)C(=O)CC[C@@H]12.Cl`, the IC50 in data set [1] stood at 180 nM. Moreover, the values for the Activity in the data set filed under Cavia porcellus [2] and in the data set with Cavia porcellus [5] were 7.4 µM/g and “Non-toxic”, respectively. Moreover, in the data set on Cavia porcellus [3], the Emax came to 166%. The ED80 in the data set on Cavia porcellus [4] came to 1.8 µM/g.

For the compound `C[C@]12CC/C(=N\OCCN)C[C@@H]1[C@H](CO)C[C@@H]1[C@@H]2CC[C@]2(C)C(=O)CC[C@@H]12`, the IC50 in data set [1] was 1600 nM. On to `C#C[C@H]1C[C@@H]2[C@H](CC[C@]3(C)C(=O)CC[C@@H]23)[C@@]2(C)CC/C(=N\O[C@@H]3CCNC3)C[C@H]12.Cl`, for which the IC50 in data set [1] stood at 110 nM. Further, the Activity in the data set listed under Cavia porcellus [2] was 6 µM/g; in the data set with Cavia porcellus [5] it was “Non-toxic”. In the data set on Cavia porcellus [3], the Emax was 147%. The ED80 in the data set on Cavia porcellus [4] is 3.7 µM/g. Regarding `CC(=O)N[C@H]1C[C@@H]2[C@H](CC[C@]3(C)C(=O)CC[C@@H]23)[C@@]2(C)CC/C(=N\OCCN)C[C@H]12`, in data set [1], the IC50 turned out to be 45000 nM. Turning to `C=C1C[C@@H]2[C@H](CC[C@]3(C)C(=O)CC[C@@H]23)[C@@]2(C)CC/C(=N\O[C@@H]3CCNC3)C[C@H]12`, the IC50 in data set [1] was 46 nM. Still for that read-out and setting: to `C[C@]12CC/C(=N\OCCN)C[C@@H]1/C(=C/CO)C[C@@H]1[C@@H]2CC[C@]2(C)C(=O)CC[C@@H]12` belongs 770 nM. For `C[C@]12CC/C(=N\O[C@@H]3CCNC3)C[C@@H]1C(=C(F)F)C[C@@H]1[C@@H]2CC[C@]2(C)C(=O)CC[C@@H]12.Cl`, in data set [1], the IC50 was 21 nM. For the same compound, the Activity in the data set filed under Cavia porcellus [2] was 18 µM/g; in the data set on Cavia porcellus [5], “Non-toxic”. In the data set with Cavia porcellus [3], the Emax stood at 244%. Further, in the data set on Cavia porcellus [4], the ED80 was 6.7 µM/g.

In the case of `C[C@]12CC/C(=N\O[C@@H]3CCNC3)C[C@@H]1C1(CC1)C[C@@H]1[C@@H]2CC[C@]2(C)C(=O)CC[C@@H]12`, in data set [1], the IC50 amounted to 220 nM. Consider `CNCCCO/N=C1\CC[C@@]2(C)[C@H](C1)/C(=N/OC)C[C@@H]1[C@@H]2CC[C@]2(C)C(=O)CC[C@@H]12`, for which the IC50 in data set [1] stood at 330 nM. Still for that read-out and setting: to `CCO[C@H]1C[C@@H]2[C@H](CC[C@]3(C)C(=O)CC[C@@H]23)[C@@]2(C)CC/C(=N\OCCN)C[C@H]12` belongs 3100 nM. Take `C[C@]12CC/C(=N\O[C@@H]3CCNC3)C[C@@H]1C(=O)C[C@@H]1[C@@H]2CC[C@]2(C)C(=O)CC[C@@H]12`: the IC50 in data set [1] amounted to 26 nM.

As a reminder, the IC50 is the midpoint of a concentration-inhibition curve. In general, Emax refers to the maximal effect, on the per cent scale that the assay sets.

(Values after ChEMBL document CHEMBL1165977, “Novel analogues of Istaroxime, a potent inhibitor of Na(+),K(+)-ATPase: Synthesis, structure-activity relationship and 3D-quantitative structure-activity relationship of derivatives at position 6 on the androstane scaffold” (Bioorg Med Chem, 2010).)
